A short description of data set [1]: Kinetic solubility of compound at pH 7.4 by shake flask assay. It counts as physicochemical. The conditions noted are these: buffer. An outline of the steps:
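Kinetic solubility of DMSO solutions in phosphate-buffered saline, pH 7.4, by automated miniaturized shake-flask method. Quantitation was by chemiluminescent nitrogen detection.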

Data set [2] relates to LNCaP/AR. The data set can be described thus: Antiproliferative activity against human LNCaP/AR cells assessed as reduction in cell growth measured after 3 days by CellTiter-Glo assay. It counts as functional, cell-based. The conditions noted are these: dose 0.1-25 µM, time 3.0 day. An outline of the steps: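 LNCaP-AR cells (AR-overexpressing) were seeded at 20,000/well, four replicates, in 0.1% DMSO complete medium. Drug was added 24 h later across 0.1–25 μM (0.2% final DMSO) for three days. Viability was measured by CellTiter-Glo luminescence after 10 min at room temperature.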
For orientation: Cellular ATP, detected with luciferase, serves as a proxy for viable cell number.

Data set [3] is described as follows: Cmax in NSG mouse at 10 mg/kg, ip. It counts as ADME, organism-based. As to conditions: in vivo. Set-up: dose 10 mg/kg, route ip. The procedure, abridged:
(§1)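 Healthy NSG mice got a single 10 mg/kg intraperitoneal dose. Plasma concentrations of conjugate and released payload were measured over time, with n = 9 or n = 6 mice depending on conjugate. Tmax, Cmax and AUClast (hr•ng/mL) were derived from the plasma profiles.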

Data set [4] concerns LNCaP. The data set can be described thus: Reduction in KLK2 gene expression in human LNCaP cells at 5 uM incubated for 48 hrs by qRT-PCR analysis. In kind it is functional, cell-based. An outline of the steps: (§2)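 Cells were plated in triplicate per condition; drug (0.1% final DMSO) was added after 24 h and left for 48 h. RNA was extracted and 2 μg reverse-transcribed. cDNA was diluted 1:50 and amplified by qPCR with 400 nM primers.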
(In general: In qPCR the cycle at which signal appears reflects the starting amount.)

Data set [5] in a line: AUClast in NSG mouse at 10 mg/kg, ip. Set-up: dose 10 mg/kg, route ip. The conditions noted are these: in vivo. In kind it is ADME, organism-based. The procedure, abridged:
as §1

Data set [6] has as its system PC-3. The data set can be described thus: Antiproliferative activity against androgen receptor negative human PC-3 cells assessed as reduction in cell growth at 5 uM measured upto 6 days by CellTiter-Glo assay. In kind it is functional, cell-based. The conditions noted are these: time <= 6.0 day. An outline of the steps: (§3)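 Cells were seeded at 20,000/well, four replicates per condition, in complete medium with 0.1% DMSO. Compound was added 24 h after seeding at a single concentration of 5 μM (0.2% final DMSO). Viability was read by CellTiter-Glo luminescence (10 min, room temperature, in HBSS) at timepoints up to 144 h (6 days).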

The nature of data set [7]: Metabolic stability in human liver microsomes assessed as intrinsic clearance measured upto 60 mins in presence of NADPH by LC/MS/MS analysis. In kind it is ADME, Microsome. As to conditions: 1 h. An outline of the steps: (§4)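 Human liver microsomes at 0.5 mg/mL protein with 1 mM NADPH, sampled at 0, 15, 30 and 60 min, N = 1. Parent disappearance was followed by LC/MS/MS with verapamil as control. CLint = ln(2)*1000/T1/2/protein concentration (mg/mL).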

The nature of data set [8]: Tmax in NSG mouse at 10 mg/kg, ip. The conditions noted are these: in vivo. In kind it is ADME, organism-based. An outline of the steps: as §1
Data set [9] has as its system LNCaP/AR. The data set can be described thus: Antiproliferative activity against human LNCaP/AR cells assessed as reduction in cell growth at 5 uM measured upto 6 days by CellTiter-Glo assay. It counts as functional, cell-based. As to conditions: time <= 6.0 day.
A short description of data set [10]: Metabolic stability in human liver microsomes assessed as half life measured upto 60 mins in presence of NADPH by LC/MS/MS analysis. As to conditions: 1 h. In kind it is ADME, Microsome. An outline of the steps:
as §4
For orientation: Liver microsomes are vesicles of endoplasmic reticulum, rich in cytochrome P450 enzymes.

Data set [11] has as its system LNCaP. Put plainly: Reduction in KLK3 gene expression in human LNCaP cells at 5 uM incubated for 48 hrs by qRT-PCR analysis. In kind it is functional, cell-based. The procedure, abridged: as §2
Data set [12] relates to LNCaP C4-2B. Put plainly: Antiproliferative activity against androgen receptor positive human LNCaP C4-2B cells assessed as reduction in cell growth at 5 uM measured upto 6 days by CellTiter-Glo assay. In kind it is functional, cell-based. As to conditions: time <= 6.0 day. An outline of the steps: as §3
The nature of data set [13]: Metabolic stability in mouse liver microsomes assessed as intrinsic clearance measured upto 60 mins in presence of NADPH by LC/MS/MS analysis. The conditions noted are these: 1 h. In kind it is ADME, Microsome.
Data set [14] is described as follows: Metabolic stability in mouse liver microsomes assessed as half life measured upto 60 mins in presence of NADPH by LC/MS/MS analysis. It counts as ADME, Microsome. The conditions noted are these: 1 h.
The nature of data set [15]: Drug concentration in NSG mouse brain at 10 mg/kg, ip measured after 2 hrs. In kind it is ADME, organism-based. As to conditions: read-out: Drug uptake. The procedure, abridged: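 Healthy NSG mice were given a single 10 mg/kg intraperitoneal injection. Brains were collected at set timepoints, including 2 h post-dose. Both the intact conjugate and its released antiandrogen payload were measured in brain tissue, with concentrations expressed as ng/g.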

For orientation: Cmax means the highest concentration seen after dosing. In general, AUC(0-t) refers to the area under the concentration-time curve up to a stated or last time point. Read a low AUC(0-t) as low exposure. A word on the Tmax: it is the time from dosing to the highest level.

Activity calls are given as the source filed them. The rule behind the calls is not given here.

Consider `CN(CCN(C)C(=O)O[C@@H]1CCC[C@]2(C1)OOC1(O2)C2CC3CC(C2)CC1C3)C(=O)Oc1ccc(N2C(=S)N(c3ccc(C#N)c(C(F)(F)F)c3)C(=O)C23CCC3)cc1` (some centres undefined), for which the Kinetic_solubility in data set [1] turned out to be 2.3 µM. Also, the Activity result in data set [2] was “Dose-Dependent Effect”. The molecule also yielded a peak concentration (Cmax) in data set [3] of 346 ng/mL. The result in [4], in data set [9], in [11] and in [12] was Active. In addition, the AUC(0-t) in data set [5] was 81.1 µg·h/mL. The result in data set [6] was inactive. The CLH in data set [7] worked out at 25.9 µL/min/mg. The Tmax in [8] turned out to be 30 min. Also, the t1/2 in data set [10] worked out at 53.4 min.
On to `N#Cc1ncc(N2C(=O)C3(CCC3)N(c3ccc(OC4CCN(C(=O)O[C@@H]5CCC[C@]6(C5)OOC5(O6)C6CC7CC(C6)CC5C7)CC4)nc3)C2=S)cc1C(F)(F)F` (some centres undefined), for which, in data set [1], the Kinetic_solubility is less than 0.4 µM. Moreover, in data set [3], the Cmax was 641 ng/mL. Also, the outcome in data set [4], in data set [9], in data set [11] and in data set [12] was Active. Further, the AUC(0-t) in data set [5] amounted to 158 µg·h/mL. Further, the CLH in [13] stood at 28.8 µL/min/mg. Also, the outcome in [6] was inactive. The time to peak (Tmax) in [8] turned out to be 30 min. For the same molecule, the t1/2 in [14] stood at 48.2 min.
Consider `CNC(=O)c1ccc(N2C(=S)N(c3cnc(C#N)c(C(F)(F)F)c3)C(=O)C23CCC3)cc1F` [APALUTAMIDE], for which the Cmax in data set [3] is 4330 ng/mL. Moreover, the outcome in data set [4] and in [11] was Active. Moreover, the AUC(0-t) in data set [5] was 4490 µg·h/mL. In addition, the result in [6] was inactive. Also, the concentration at 2 h in [15] came to 808 ng/g. For the same molecule, in data set [8], the Tmax stood at 240 min.
Turning to `N#Cc1ncc(N2C(=O)C3(CCC3)N(c3ccc(OC4CCN(C(=O)O[C@H]5CCC[C@@]6(C5)OOC5(O6)C6CC7CC(C6)CC5C7)CC4)nc3)C2=S)cc1C(F)(F)F` (some centres undefined), the CLH in data set [13] was found to be 40.2 µL/min/mg. In addition, the t1/2 in data set [14] came to 34.5 min.
With `N#Cc1ccc(N2C(=O)C3(CCC3)N(c3ccc(O)cc3)C2=S)cc1C(F)(F)F`, the outcome in data set [6] was inactive.
On the same count and under the same terms, under `N#Cc1ncc(N2C(=O)C3(CCC3)N(c3ccc(OC4CCNCC4)nc3)C2=S)cc1C(F)(F)F` stands “inactive”.

The values above are taken from ChEMBL document CHEMBL5346890, “Elevated labile iron in castration-resistant prostate cancer is targetable with ferrous iron-activatable antiandrogen therapy” (Eur J Med Chem, 2023).
